From ChEMBL document CHEMBL4689842, “EUbOPEN Chemogenomics Library wave 1” (2021)

Tested on: HEK-293T
Experiment: Multiplex assay against HEK293T;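 as to Population Tubulin-Different-Phenotype (%): share of the cells with healthy nuclei that show this phenotype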
Type: toxicity, cell-based
Conditions: human
Summary of the method: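 Per cents of healthy-nucleus cells form the tubulin, mitochondrial-mass and membrane-permeability phenotype values. Live cells were stained at seeding with Hoechst33342, BioTracker Green Microtubule Cytoskeleton Dye, MitoTracker Red and Annexin V Alexa Fluor 680. After compound addition they were imaged on a CQ1 microscope at 37°C and 5% CO2, and CellPathfinder machine-learning gating split them into Hoechst high-intensity objects or normal cells, normal cells into healthy, pyknosed or fragmented nuclei, and pyknosed cells into mitotic or apoptotic.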

[1] = 12 h, 1 µM, compound concentration 1 uM, replicate 1
[2] = 12 h, 1 µM, compound concentration 1 uM, replicate 2
[3] = 12 h, 10 µM, compound concentration 10 uM, replicate 1
[4] = 12 h, 10 µM, compound concentration 10 uM, replicate 2
[5] = 24 h, 1 µM, compound concentration 1 uM, replicate 1
[6] = 24 h, 1 µM, compound concentration 1 uM, replicate 2
[7] = 24 h, 10 µM, compound concentration 10 uM, replicate 1
[8] = 24 h, 10 µM, compound concentration 10 uM, replicate 2
[9] = 48 h, 1 µM, compound concentration 1 uM, replicate 1
[10] = 48 h, 1 µM, compound concentration 1 uM, replicate 2
[11] = 48 h, 10 µM, compound concentration 10 uM, replicate 1
[12] = 48 h, 10 µM, compound concentration 10 uM, replicate 2

## O=C(Cc1ccc(-c2ccc(OCCN3CCOCC3)cc2)cn1)NCc1ccccc1 [TIRBANIBULIN]
[1]
  Population Apoptotic (%): 34%
  Population Fragmented Nuclei (%): 17%
  Population Healthy Nuclei (%): 21%
  Population Hoechst High Intensity Objects (%): 12%
  Population Membrane Permeable-Phenotype (%): 0%
  Population Mitochondria Different-Phenotype (%): 58%
  Population Mitotic Cells (%): 65%
  Population Normal (%): 87%
  Population Pyknosed Nuclei (%): 61%
  Population Tubulin-Different-Phenotype (%): 2%
  Total Cell Count: 193
[2]
  Population Apoptotic (%): 16%
  Population Fragmented Nuclei (%): 8%
  Population Healthy Nuclei (%): 30%
  Population Hoechst High Intensity Objects (%): 2%
  Population Membrane Permeable-Phenotype (%): 10%
  Population Mitochondria Different-Phenotype (%): 23%
  Population Mitotic Cells (%): 83%
  Population Normal (%): 97%
  Population Pyknosed Nuclei (%): 60%
  Population Tubulin-Different-Phenotype (%): 11%
  Total Cell Count: 231
[3]
  Population Apoptotic (%): 52%
  Population Fragmented Nuclei (%): 20%
  Population Healthy Nuclei (%): 21%
  Population Hoechst High Intensity Objects (%): 18%
  Population Membrane Permeable-Phenotype (%): 0%
  Population Mitochondria Different-Phenotype (%): 79%
  Population Mitotic Cells (%): 47%
  Population Normal (%): 81%
  Population Pyknosed Nuclei (%): 58%
  Population Tubulin-Different-Phenotype (%): 27%
  Total Cell Count: 169
[4]
  Population Apoptotic (%): 17%
  Population Fragmented Nuclei (%): 5%
  Population Healthy Nuclei (%): 28%
  Population Hoechst High Intensity Objects (%): 5%
  Population Membrane Permeable-Phenotype (%): 2%
  Population Mitochondria Different-Phenotype (%): 23%
  Population Mitotic Cells (%): 82%
  Population Normal (%): 95%
  Population Pyknosed Nuclei (%): 66%
  Population Tubulin-Different-Phenotype (%): 6%
  Total Cell Count: 160
[5]
  Population Apoptotic (%): 39%
  Population Fragmented Nuclei (%): 17%
  Population Healthy Nuclei (%): 21%
  Population Hoechst High Intensity Objects (%): 14%
  Population Membrane Permeable-Phenotype (%): 2%
  Population Mitochondria Different-Phenotype (%): 37%
  Population Mitotic Cells (%): 60%
  Population Normal (%): 85%
  Population Pyknosed Nuclei (%): 61%
  Population Tubulin-Different-Phenotype (%): 5%
  Total Cell Count: 194
[6]
  Population Apoptotic (%): 27%
  Population Fragmented Nuclei (%): 6%
  Population Healthy Nuclei (%): 29%
  Population Hoechst High Intensity Objects (%): 2%
  Population Membrane Permeable-Phenotype (%): 6%
  Population Mitochondria Different-Phenotype (%): 25%
  Population Mitotic Cells (%): 72%
  Population Normal (%): 97%
  Population Pyknosed Nuclei (%): 63%
  Population Tubulin-Different-Phenotype (%): 33%
  Total Cell Count: 207
[7]
  Population Apoptotic (%): 54%
  Population Fragmented Nuclei (%): 21%
  Population Healthy Nuclei (%): 16%
  Population Hoechst High Intensity Objects (%): 17%
  Population Membrane Permeable-Phenotype (%): 0%
  Population Mitochondria Different-Phenotype (%): 82%
  Population Mitotic Cells (%): 45%
  Population Normal (%): 82%
  Population Pyknosed Nuclei (%): 62%
  Population Tubulin-Different-Phenotype (%): 17%
  Total Cell Count: 168
[8]
  Population Apoptotic (%): 22%
  Population Fragmented Nuclei (%): 5%
  Population Healthy Nuclei (%): 25%
  Population Hoechst High Intensity Objects (%): 5%
  Population Membrane Permeable-Phenotype (%): 7%
  Population Mitochondria Different-Phenotype (%): 23%
  Population Mitotic Cells (%): 77%
  Population Normal (%): 94%
  Population Pyknosed Nuclei (%): 68%
  Population Tubulin-Different-Phenotype (%): 18%
  Total Cell Count: 160
[9]
  Population Apoptotic (%): 56%
  Population Fragmented Nuclei (%): 25%
  Population Healthy Nuclei (%): 23%
  Population Hoechst High Intensity Objects (%): 16%
  Population Membrane Permeable-Phenotype (%): 5%
  Population Mitochondria Different-Phenotype (%): 45%
  Population Mitotic Cells (%): 43%
  Population Normal (%): 83%
  Population Pyknosed Nuclei (%): 50%
  Population Tubulin-Different-Phenotype (%): 24%
  Total Cell Count: 187
[10]
  Population Apoptotic (%): 40%
  Population Fragmented Nuclei (%): 12%
  Population Healthy Nuclei (%): 43%
  Population Hoechst High Intensity Objects (%): 4%
  Population Membrane Permeable-Phenotype (%): 12%
  Population Mitochondria Different-Phenotype (%): 25%
  Population Mitotic Cells (%): 60%
  Population Normal (%): 95%
  Population Pyknosed Nuclei (%): 44%
  Population Tubulin-Different-Phenotype (%): 50%
  Total Cell Count: 213
[11]
  Population Apoptotic (%): 56%
  Population Fragmented Nuclei (%): 29%
  Population Healthy Nuclei (%): 13%
  Population Hoechst High Intensity Objects (%): 17%
  Population Membrane Permeable-Phenotype (%): 0%
  Population Mitochondria Different-Phenotype (%): 66%
  Population Mitotic Cells (%): 44%
  Population Normal (%): 82%
  Population Pyknosed Nuclei (%): 56%
  Population Tubulin-Different-Phenotype (%): 11%
  Total Cell Count: 160
[12]
  Population Apoptotic (%): 36%
  Population Fragmented Nuclei (%): 7%
  Population Healthy Nuclei (%): 39%
  Population Hoechst High Intensity Objects (%): 4%
  Population Membrane Permeable-Phenotype (%): 9%
  Population Mitochondria Different-Phenotype (%): 23%
  Population Mitotic Cells (%): 63%
  Population Normal (%): 95%
  Population Pyknosed Nuclei (%): 52%
  Population Tubulin-Different-Phenotype (%): 20%
  Total Cell Count: 145

## Cn1nc(C(F)(F)F)cc1-c1cnc(N2CCc3cc(S(=O)(=O)Nc4c(F)cc(Cl)cc4F)cc(N4CCCC4=O)c32)nc1 [TP-020]
[1]
  Population Apoptotic (%): 25%
  Population Fragmented Nuclei (%): 10%
  Population Healthy Nuclei (%): 71%
  Population Hoechst High Intensity Objects (%): 10%
  Population Membrane Permeable-Phenotype (%): 6%
  Population Mitochondria Different-Phenotype (%): 9%
  Population Mitotic Cells (%): 74%
  Population Normal (%): 89%
  Population Pyknosed Nuclei (%): 18%
  Population Tubulin-Different-Phenotype (%): 16%
  Total Cell Count: 692
[2]
  Population Apoptotic (%): 16%
  Population Fragmented Nuclei (%): 5%
  Population Healthy Nuclei (%): 89%
  Population Hoechst High Intensity Objects (%): 1%
  Population Membrane Permeable-Phenotype (%): 9%
  Population Mitochondria Different-Phenotype (%): 13%
  Population Mitotic Cells (%): 83%
  Population Normal (%): 98%
  Population Pyknosed Nuclei (%): 5%
  Population Tubulin-Different-Phenotype (%): 37%
  Total Cell Count: 1398
[3]
  Population Apoptotic (%): 17%
  Population Fragmented Nuclei (%): 14%
  Population Healthy Nuclei (%): 63%
  Population Hoechst High Intensity Objects (%): 11%
  Population Membrane Permeable-Phenotype (%): 2%
  Population Mitochondria Different-Phenotype (%): 2%
  Population Mitotic Cells (%): 82%
  Population Normal (%): 88%
  Population Pyknosed Nuclei (%): 21%
  Population Tubulin-Different-Phenotype (%): 3%
  Total Cell Count: 565
[4]
  Population Apoptotic (%): 4%
  Population Fragmented Nuclei (%): 9%
  Population Healthy Nuclei (%): 86%
  Population Hoechst High Intensity Objects (%): 1%
  Population Mitochondria Different-Phenotype (%): 5%
  Population Mitotic Cells (%): 95%
  Population Normal (%): 98%
  Population Pyknosed Nuclei (%): 4%
  Population Tubulin-Different-Phenotype (%): 5%
  Total Cell Count: 1658
[5]
  Population Apoptotic (%): 21%
  Population Fragmented Nuclei (%): 10%
  Population Hoechst High Intensity Objects (%): 7%
  Population Membrane Permeable-Phenotype (%): 12%
  Population Mitochondria Different-Phenotype (%): 8%
  Population Mitotic Cells (%): 78%
  Population Normal (%): 92%
  Population Pyknosed Nuclei (%): 8%
  Population Tubulin-Different-Phenotype (%): 31%
  Total Cell Count: 805
[6]
  Population Apoptotic (%): 6%
  Population Fragmented Nuclei (%): 12%
  Population Healthy Nuclei (%): 81%
  Population Hoechst High Intensity Objects (%): 1%
  Population Membrane Permeable-Phenotype (%): 13%
  Population Mitochondria Different-Phenotype (%): 6%
  Population Mitotic Cells (%): 93%
  Population Normal (%): 98%
  Population Pyknosed Nuclei (%): 5%
  Population Tubulin-Different-Phenotype (%): 47%
  Total Cell Count: 1839
[7]
  Population Apoptotic (%): 26%
  Population Fragmented Nuclei (%): 11%
  Population Healthy Nuclei (%): 77%
  Population Hoechst High Intensity Objects (%): 5%
  Population Membrane Permeable-Phenotype (%): 8%
  Population Mitochondria Different-Phenotype (%): 1%
  Population Mitotic Cells (%): 73%
  Population Normal (%): 94%
  Population Pyknosed Nuclei (%): 10%
  Population Tubulin-Different-Phenotype (%): 7%
  Total Cell Count: 670
[8]
  Population Apoptotic (%): 3%
  Population Fragmented Nuclei (%): 26%
  Population Healthy Nuclei (%): 71%
  Population Hoechst High Intensity Objects (%): 3%
  Population Membrane Permeable-Phenotype (%): 5%
  Population Mitochondria Different-Phenotype (%): 0%
  Population Mitotic Cells (%): 96%
  Population Normal (%): 96%
  Population Pyknosed Nuclei (%): 2%
  Population Tubulin-Different-Phenotype (%): 5%
  Total Cell Count: 2801
